Assay results published in PMC2750823 (Molecular cancer therapeutics, 2009).

What was measured:
[1] = system: H1299; conditions: cited from earlier work
[2] = system: Mcl-1; conditions: cited from earlier work
[3] = system: PC3ML cells; assay: Cell viability, ATP-LITE assay; assay type: cell-based; conditions: Homo sapiens, PC3-ML, 72 h, read-out: PC3ML EC50
Outline: (§1)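 Human cancer cells are grown in F12 or RPMI1640 medium with 5 mM L-glutamine, 5% FBS and penicillin/streptomycin. Cells are seeded at densities chosen by doubling time. Fresh 5% serum medium is added, and test compound is applied 24 h after seeding at varied concentrations in 0.1% DMSO. After 72 h, ATP is read with ATP-LITE reagent and normalized to DMSO-treated controls.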

[4] = system: RS11846 human lymphoma cell line; assay: Cell viability, ATP-LITE assay; assay type: cell-based; conditions: 72 h, read-out: RS11846 EC50 (ATP-LITE assay)
Outline: as §1

[5] = system: H460 human lung cancer cell line; assay: Cell viability, ATP-LITE assay; assay type: cell-based; conditions: NCI-H460, 72 h, read-out: H460 EC50
Outline: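 H460 cells were grown in F12 or RPMI1640 with 5 mM L-glutamine, 5% FBS and penicillin/streptomycin, then plated at 2000 cells/well. After 24 h, fresh 5% medium was added, followed by test compound at final concentrations in 0.1% DMSO. Viability was read with ATP-LITE after 72 h of treatment, and data were normalized to DMSO-treated cells.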

[6] = system: H1299 cells; assay: Cell viability, ATP-LITE assay; assay type: cell-based; conditions: Homo sapiens, NCI-H1299, 72 h, read-out: H1299 EC50
[7] = system: RS11846 human lymphoma cell line; assay: Apoptosis, Annexin V-FITC and propidium iodide assay; assay type: cell-based; conditions: read-out: RS11846 EC50 (Annexin V-FITC and propidium iodide assay)
[8] = Plasma stability; assay type: in vitro ADME; conditions: rat, 100 µM
[9] = Liver microsomal stability; assay type: in vitro ADME; conditions: rat, microsomes, 4 µM, pH 7.4

| Structure (SMILES) | killing Mcl-1 overexpressing cell lines such as the H1299 [1] | effectiveness against Mcl-1 [2] | EC50 [3] | EC50 [4] | EC50 [5] | EC50 [6] | EC50 [7] | Plasma Stability (T=1 hr) [8] | Microsomal Stability (T=1 hr) [9] |
| --- | --- | --- | --- | --- | --- | --- | --- | --- | --- |
| CN(C)CC[C@H](CSc1ccccc1)Nc1ccc(S(=O)(=O)NC(=O)c2ccc(N3CCN(Cc4ccccc4-c4ccc(Cl)cc4)CC3)cc2)cc1[N+](=O)[O-] [ABT-737] | not effective | not effective |  |  |  |  |  |  |  |
| Cc1cc2c(C(C)C)c(O)c(O)c(C=O)c2c(O)c1-c1c(C)cc2c(C(C)C)c(O)c(O)c(C=O)c2c1O [Gossypol] |  |  | 3.1 µM | 2.2 µM | 3 µM | 6 µM | 4.23 µM |  |  |
| Cc1cc2c(C(C)C)c(O)c(O)cc2c(O)c1-c1c(C)cc2c(C(C)C)c(O)c(O)cc2c1O [Apogossypol] |  |  | 10.3 µM | 5 µM | 5.8 µM |  | 8.6 µM | 53% | 60% |
